What all share (type): functional
Test [1] deals with Mycolicibacterium smegmatis. Put plainly: Antimicrobial activity against Mycobacterium smegmatis.
Test [2] has as its system Vibrio harveyi. Put plainly: Antimicrobial activity against Vibrio harveyi. In outline:
(§1)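 Overnight bacterial culture diluted 1000-fold into fresh medium the next day, then exposed to compound at five doses (100, 25, 6.25, 1.56, 0.39 μg/mL) in DMSO (final 1% v/v). DMSO-only and ampicillin no-growth controls were included. Incubated overnight at 37 °C in duplicate. Scored as % growth inhibition, averaged over two independent determinations, giving MIC50.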

Test [3] concerns Candida albicans. Description: Antimicrobial activity against Candida albicans.
The test system of test [4] is Staphylococcus aureus. Description: Antimicrobial activity against Staphylococcus aureus. In outline:
as §1

For test [5], the system named is Escherichia coli. Put plainly: Antimicrobial activity against Escherichia coli.
Test [6] concerns Mycolicibacterium smegmatis. Description: Growth inhibition of Mycobacterium smegmatis at 25 ug/ml.
Test [7] concerns Candida albicans. Description: Growth inhibition of Candida albicans at 100 ug/ml.
In test [8] the test system is Mycolicibacterium smegmatis. Description: Growth inhibition of Mycobacterium smegmatis at 100 ug/ml.
Test [9] concerns Candida albicans. Description: Growth inhibition of Candida albicans at 25 ug/ml.

≈ marks a conversion by molar mass, not a printed value. Calls of active or inactive are those of the source. The rule behind the calls is not given here. Bounds are passed on as bounds.

Turning to `NS(=O)(=O)c1ccc(C(=O)NCc2cn(-c3ccc(S(N)(=O)=O)cc3)nn2)cc1`, in test [1], the MIC50 is 100 µg/mL (≈ 229 µM). Also, the outcome in test [2], in test [3] and in test [4] was inactive.

For `CC1(C)S[C@@H]2[C@H](NC(=O)[C@H](N)c3ccccc3)C(=O)N2[C@H]1C(=O)O` [AMPICILLIN], the MIC50 in test [2], in test [5] and in [4] was 500 µg/mL (≈ 1430 µM) throughout.

With `CN[C@@H]1[C@H](O[C@H]2[C@H](O[C@H]3[C@H](O)[C@@H](O)[C@H](N=C(N)N)[C@@H](O)[C@@H]3N=C(N)N)O[C@@H](C)[C@]2(O)C=O)O[C@@H](CO)[C@H](O)[C@H]1O` [STREPTOMYCIN], the MIC50 in test [1] was 500 µg/mL (≈ 860 µM).

As to `NS(=O)(=O)c1ccc(C(=O)O)cc1` [CARZENIDE], in [1], the MIC50 is above 100 µg/mL. Moreover, the result in test [2], in [3] and in [4] was inactive.

In test [1], `NS(=O)(=O)c1ccc(-n2cc(CO)nn2)cc1` registered an MIC50 above 100 µg/mL. Also, the result in test [2], in test [3] and in test [4] was inactive.

Compound `C#CCNC(=O)c1ccc(S(N)(=O)=O)cc1` came in with an MIC50 in [1] above 100 µg/mL. The result in test [2], in test [3] and in test [4] was inactive.

As to `[N-]=[N+]=Nc1ccc(S(N)(=O)=O)cc1`, the outcome in [2], in test [3] and in test [4] was inactive.

`NS(=O)(=O)c1ccc(C(=O)OCc2cn(-c3ccc(S(N)(=O)=O)cc3)nn2)cc1`: the inhibition at 25 µg/mL is 68% in test [6] and 36% in test [9]. Moreover, the inhibition at 100 µg/mL in [7] was determined as 49%; in [8], 92%. For the same compound, the figures for the MIC50 in [1] and in test [3] were below 25 µg/mL and 100 µg/mL (≈ 229 µM), respectively. For the same compound, the outcome in test [2] and in [4] was inactive.

`C#CCOC(=O)c1ccc(S(N)(=O)=O)cc1` returned an MIC50 in test [1] above 100 µg/mL. Further, the outcome in test [2], in test [3] and in test [4] was inactive.

Regarding `Nc1ccc(S(N)(=O)=O)cc1` [SULFANILAMIDE], the MIC50 in test [1] is above 100 µg/mL. In addition, the outcome in test [2], in [3] and in test [4] was inactive.

As a reminder, the MIC50 is the lowest concentration that inhibits either 50% of growth or 50% of the strains tested, depending on the study. Low values mean greater potency, high ones weaker potency. By inhibition is commonly meant the drop in the measured response relative to a control, in per cent.

For the origin of these results see ChEMBL document CHEMBL1139119, “Anti-mycobacterial activity of a bis-sulfonamide” (2007).
